From ChEMBL document CHEMBL4342509, “New 8-Nitroquinolinone Derivative Displaying Submicromolar in Vitro Activities against Both Trypanosoma brucei and cruzi” (ACS Med Chem Lett, 2020)

Legend:
Leishmania infantum = test: Antileishmanial activity against Leishmania infantum MHOM/MA/67/ITMAP-263 axenic amastigotes expressing luciferase plasmid assessed as reduction in parasite viability incubated for 48 hrs by Steady Glow reagent based luminescence assay; format: functional, organism-based; details: MHOM/MA/67/ITMAP-263, 48 h
[1] = tested on: Trypanosoma brucei brucei; test: Antitrypanosomal activity against Trypanosoma brucei brucei AnTat 1.9 trypomastigotes assessed as reduction in parasite viability incubated for 69 hrs by Alamar Blue dye based assay; format: functional, organism-based; details: AnTat 1.9, 69 h
Procedure, shortened: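 Bloodstream AnTat 1.9 parasites grown at 37°C, 5% CO₂ in MEM with Earle's salts (Baltz-type) plus 0.5 mM mercaptoethanol, 1.5 mM L-cysteine, 0.05 mM bathocuproine sulfate and 20% heat-inactivated horse serum. EC50 from nonlinear regression, three independent experiments in duplicate.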

HepG2 = test: (§1) Cytotoxicity against human HepG2 cells assessed as reduction in cell viability incubated for 72 hrs by MTT assay; format: cell-based; details: hepg2, 72 h
[2] = Selectivity index, ratio of CC50 for human HepG2 cells to EC50 for Trypanosoma brucei brucei trypomastigotes AnTat 1.9; format: toxicity; details: read-out: Ratio CC50/EC50
[3] = Electrochemical behavior of the compound assessed as redox potential corrected toward normal hydrogen electrode by cyclic voltammetry
[4] = tested on: Trypanosoma brucei brucei; test: Antitrypanosomal activity against blood stream form of Trypanosoma brucei brucei S427 trypomastigotes overexpressing NTR assessed as inhibition of parasite growth; format: functional, organism-based
[5] = tested on: Trypanosoma brucei brucei; test: Antitrypanosomal activity against bloodstream form of wild type Trypanosoma brucei brucei S427 trypomastigotes assessed as inhibition of parasite growth; format: functional, organism-based
Leishmania donovani [6] = test: Antileishmanial activity against wild type Leishmania donovani BOB (MHOM/SD/62/1S-CL2D) promastigotes assessed as inhibition of parasite growth incubated for 72 hrs by resazurin dye based assay; format: functional, organism-based
Procedure, shortened: (§2)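 LdBOB promastigotes grown at 26 °C in modified M199; NTR1- or NTR2-overexpressing lines kept under nourseothricin (100 µg/mL). Triplicate cultures seeded at 5×10^4 parasites/mL with drug for 72 h; 50 µM resazurin added, fluorescence (ex 528/em 590 nm) read after a further 4 h.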

Leishmania donovani [7] = test: Antileishmanial activity against Leishmania donovani BOB (MHOM/SD/62/1S-CL2D) promastigotes overexpressing NTR1 assessed as inhibition of parasite growth incubated for 72 hrs by resazurin dye based assay; format: functional, organism-based; procedure, shortened: as §2
Leishmania donovani [8] = test: Antileishmanial activity against Leishmania donovani BOB (MHOM/SD/62/1S-CL2D) promastigotes overexpressing NTR2 assessed as inhibition of parasite growth incubated for 72 hrs by resazurin dye based assay; format: functional, organism-based; procedure, shortened: as §2
[9] = Microsomal stability in CD-1 mouse liver microsomes in presence of NADP measured up to 40 mins by LC-MS analysis; format: ADME, Microsome
Procedure, shortened: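 Compound incubated in duplicate with female CD-1 mouse microsomes at 37°C in 50 mM phosphate pH 7.4. Cofactors: 5 mM MgCl₂, 1 mM NADP, 0.4 U/mL G6PDH and 5 mM glucose-6-phosphate. […] Propranolol reference.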

[10] = Permeability of the compound in pH 7.4 Prisma HT buffer at 100 uM incubated for 4 hrs by PAMPA-BBB assay method; format: ADME; details: read-out: permeability
[11] = tested on: Trypanosoma brucei brucei; test: Selectivity index, ratio of EC50 for bloodstream form of wild type Trypanosoma brucei brucei S427 trypomastigotes to EC50 for blood stream form of Trypanosoma brucei brucei S427 trypomastigotes overexpressing NTR; format: functional
Trypanosoma cruzi = test: Antitrypanosomal activity against Trypanosoma cruzi CL Brener amastigotes infected in African green monkey Vero cells assessed as reduction in parasite growth incubated for 120 hrs at 24 hrs post-infection and measured on day 6 post-infection by hemocytometer based light microscopy; format: functional, organism-based
Procedure, shortened: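 Compounds, 2–4-fold serial dilutions over 0,1–25 µM final, applied for 120 h at 37°C. On day 6, released trypomastigotes pooled, centrifuged and counted by haemocytometer. EC50 by nonlinear regression; two experiments, triplicate wells.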

[12] = as §1; format: cell-based; details: HepG2 cells
Leishmania donovani [13] = test: Selectivity index, ratio of EC50 for wild type Leishmania donovani BOB (MHOM/SD/62/1S-CL2D) promastigotes to EC50 for Leishmania donovani BOB (MHOM/SD/62/1S-CL2D) promastigotes overexpressing NTR1; format: functional
Plasma proteins = test: Plasma protein binding incubated for 4 hrs by LCMS analysis
[14] = Half life in NMRI mouse at 25 mg/Kg, ig measured up to 24 hrs by LCMS analysis; format: ADME; details: in vivo, po

SMILES	EC50 (Leishmania infantum) [µM]	EC50 [1] [µM]	CC50 (HepG2) [µM]	selectivity ratio [2]	Activity [3] [V]	further results
COc1ccc2cc(C(F)(F)F)cc([N+](=O)[O-])c2n1	> 100	20.9	> 100	> 5	-0.75	
O=c1[nH]c2c([N+](=O)[O-])cccc2cc1Br				48	-0.45	EC50 [4]: 3.9 µM; EC50 [5]: 17.7 µM; EC50 (Leishmania donovani [6]): 5.9 µM; EC50 (Leishmania donovani [7]): 0.47 µM; EC50 (Leishmania donovani [8]): 4.6 µM
O=c1[nH]c2ccc(C(F)(F)F)cc2cc1Br	> 100	> 50	> 100			
NCCCC(N)(C(=O)O)C(F)F (configuration not stated) [EFLORNITHINE]		13.3	> 100			
O=c1ccc2cc(Br)cc([N+](=O)[O-])c2[nH]1	11.6	0.07	27.9	399	-0.4	
O=c1ccc2cc(C(F)(F)F)cc([N+](=O)[O-])c2[nH]1	18.5	1.7	41.3	24	-0.39	
O=c1[nH]c2c([N+](=O)[O-])cccc2cc1Cl	16	1.2		71	-0.47	
O=C(O)c1ccc(-c2cc3cc(Br)cc([N+](=O)[O-])c3[nH]c2=O)cc1	8	0.2	60.4	302	-0.4	EC50 [4]: 0.1 µM; EC50 [5]: 4 µM; t1/2 [9]: > 40 min; Papp at 4 h, 100 µM [10]: 1.27 ×10⁻⁶ cm/s; EC50 (Leishmania donovani [6]): 2 µM; EC50 (Leishmania donovani [7]): 1.3 µM; EC50 (Leishmania donovani [8]): 2.1 µM; Ratio EC50 [11]: 40
O=C(Cn1ccnc1[N+](=O)[O-])NCc1ccccc1 [BENZNIDAZOLE]						EC50 (Trypanosoma cruzi): 0.5 µM
O=C(O)c1ccc(-c2cc3cccc([N+](=O)[O-])c3[nH]c2=O)cc1	> 100	1.5		80	-0.56	EC50 [4]: 4.2 µM; EC50 [5]: 5.4 µM; CC50 at 72 h [12]: 120 µM
C[C@@H]1[C@H](O)[C@@H](C)/C=C/C=C/C=C/C=C/C=C/C=C/C=C/[C@H](O[C@@H]2O[C@H](C)[C@@H](O)[C@H](N)[C@@H]2O)C[C@@H]2O[C@](O)(C[C@@H](O)C[C@@H](O)[C@H](O)CC[C@@H](O)C[C@@H](O)CC(=O)O[C@H]1C)C[C@H](O)[C@H]2C(=O)O [AMPHOTERICIN B]	0.06					
CC1CS(=O)(=O)CCN1/N=C/c1ccc([N+](=O)[O-])o1 (configuration not stated) [NIFURTIMOX]						EC50 [4]: 0.6 µM; EC50 [5]: 1.9 µM
CCCCCCCCCCCCCCCCOP(=O)([O-])OCC[N+](C)(C)C [MILTEFOSINE]	0.8					
O=c1[nH]c2c([N+](=O)[O-])cc(C(F)(F)F)cc2cc1Cl	9.2	0.57	31.4	55		
O=c1[nH]c2c([N+](=O)[O-])cc(C(F)(F)F)cc2cc1Br	3.9	0.2	41.3	206	-0.36	EC50 [4]: 0.9 µM; EC50 [5]: 6.7 µM; t1/2 [9]: > 40 min; Papp at 4 h, 100 µM [10]: 45 ×10⁻⁶ cm/s; EC50 (Leishmania donovani [6]): 4.1 µM; EC50 (Leishmania donovani [7]): 1.2 µM; EC50 (Leishmania donovani [8]): 4.9 µM; Ratio EC50 (Leishmania donovani [13]): 3.5; Ratio EC50 [11]: 7; Activity (Plasma proteins): 99.4%
O=c1[nH]c2c([N+](=O)[O-])cc(Br)cc2cc1Br	6.5	0.05	16.6	332	-0.37	
O=c1ccc2cc(C(F)(F)F)ccc2[nH]1	> 100	> 50	> 100			
Cc1ccc(C(=O)Nc2ccc(S(=O)(=O)O)c3cc(S(=O)(=O)O)cc(S(=O)(=O)O)c23)cc1NC(=O)c1cccc(NC(=O)Nc2cccc(C(=O)Nc3cc(C(=O)Nc4ccc(S(=O)(=O)O)c5cc(S(=O)(=O)O)cc(S(=O)(=O)O)c45)ccc3C)c2)c1 [SURAMIN]		0.03	> 100	> 3330		
CSc1ccc(OCc2ncc([N+](=O)[O-])n2C)cc1 [FEXINIDAZOLE]	3.4	0.4	> 200	> 500		half-life [14]: 48 min; EC50 (Trypanosoma cruzi): 3 µM
O=c1[nH]c2c([N+](=O)[O-])cc(Cl)cc2cc1Cl	6.2	0.1	24.3	243	-0.37	
O=c1[nH]c2ccc(C(F)(F)F)cc2cc1Cl	> 100	> 50	> 100			
Nc1cc(C(F)(F)F)cc2cc(Br)c(=O)[nH]c12	> 100	8.7	> 100	> 11		
O=c1[nH]c2c([N+](=O)[O-])cc(C#CCCCO)cc2cc1Cl	10.1	0.85	32.7	38		
O=c1[nH]c2c([N+](=O)[O-])cc(C#CCO)cc2cc1Cl	8.9	1	30.9	31		
